We go through 29 compounds from ChEMBL document CHEMBL1127338, “Synthesis and antifungal activity of 1,3,2-benzodithiazole S-oxides” (J Med Chem, 1994).

Usually MIC stands for the least concentration at which growth counts as inhibited. A low value points to greater potency.

In brackets after ≈: the same amount, converted by molar mass.

Data set [1] relates to Candida albicans. Kind of data set: Antifungal activity against Candida albicans 10231 strain. The class given is functional. The method, boiled down: (§1)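 MIC determined by microtiter broth dilution in yeast nitrogen base with 0.05% glucose. Inoculum came from an overnight plate culture, at a final 5×10^4 cfu/mL. Plates were incubated at 35 °C for 24-48 h. MIC was taken as the lowest drug concentration completely inhibiting visible growth. 10231, 442 and 579A are clinical isolates; 38247 is a nonclinical amphotericin-resistant strain.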

Data set [2] concerns Candida albicans. Kind of data set: Antifungal activity against Candida albicans 579A strain. The class given is functional. Summed up: as §1
In data set [3] the test system is Candida albicans. In words: Antifungal activity against Candida albicans 38247 strain. Format: functional. Summed up: as §1
Data set [4] concerns Candida albicans. Kind of data set: Antifungal activity against Candida albicans CCH442 strain. Format: functional. The method, boiled down:
as §1

Data set [5] deals with Rattus norvegicus. In words: % of the total radioactive dose of compound present in the 0-24 hour urine after a single 5 mg/kg dose administered intravenously in rats. The class given is ADME, organism-based. Set-up: dose 5 mg/kg, route intravenous. The conditions noted are these: in vivo, iv. Summed up:
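14C-benzylic-labelled compound mixed with unlabelled material, given once iv at 5 mg/kg (~15 μCi per rat) as a 5 mg/mL solution in ethanol/propylene glycol/saline (20:35:45). Urine and feces collected daily for 3 days from two rats. Duplicate urine aliquots counted by liquid scintillation with quench correction. Fecal homogenates oxidized to 14CO2 before counting.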

Data set [6] deals with Rattus norvegicus. In words: plasma concentration of total radio activity 30 minutes after intravenous administration in rats. Format: ADME, organism-based. The conditions noted are these: in vivo, 0.5 h. The method, boiled down: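 Rats given a single 5 mg/kg iv dose of 14C-labelled compound (~15 μCi each) in ethanol/propylene glycol/saline (20:35:45). At 30 min, one male and two female rats were anesthetized with CO2 and bled by cardiac puncture. Plasma was separated from heparinized blood by centrifugation at 4 °C for 15 min. Duplicate aliquots were counted by liquid scintillation with quench correction.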

For the compound `CCC(CC)N1Sc2ccccc2[S+]1[O-]` (stereo not drawn), the MIC against Candida albicans [1] was found to be 100 µg/mL (≈ 414 µM); with Candida albicans [2], 100 µg/mL (≈ 414 µM); with Candida albicans [3], 50 µg/mL (≈ 207 µM); with Candida albicans [4], 100 µg/mL (≈ 414 µM).

As for `[O-][S+](c1ccccc1)N(Cc1ccccc1)Sc1ccccc1` (stereo not drawn), the MIC with Candida albicans [1] is above 100 µg/mL; against Candida albicans [2], above 100 µg/mL; in the data set with Candida albicans [3], 50 µg/mL (≈ 147 µM); against Candida albicans [4], above 100 µg/mL.

Take `[O-][S+]1c2ccccc2SN1Cc1c(F)cccc1F` (stereo not drawn): the MIC with Candida albicans [1] is 0.78 µg/mL (≈ 2.62 µM); against Candida albicans [2], 0.78 µg/mL (≈ 2.62 µM); in the data set on Candida albicans [3] it was 1.56 µg/mL (≈ 5.25 µM); in the data set on Candida albicans [4], 1.56 µg/mL (≈ 5.25 µM).

In the case of `[O-][S+]1c2ccccc2SN1Cc1ccc(F)c(F)c1` (stereo not drawn), the minimal inhibitory concentration (MIC) was 1.56 µg/mL (≈ 5.25 µM) in the data set on Candida albicans [1], 1.56 µg/mL (≈ 5.25 µM) in the data set on Candida albicans [2], 3.12 µg/mL (≈ 10.5 µM) in the data set with Candida albicans [3] and 1.56 µg/mL (≈ 5.25 µM) in the data set on Candida albicans [4].

As for `[O-][S+]1c2ccc(F)cc2SN1Cc1ccccc1` (stereo not drawn), the MIC in the data set with Candida albicans [1] was determined as 0.78 µg/mL (≈ 2.79 µM); against Candida albicans [2] it was 0.78 µg/mL (≈ 2.79 µM); against Candida albicans [3], 1.56 µg/mL (≈ 5.58 µM); with Candida albicans [4], 0.78 µg/mL (≈ 2.79 µM).

Consider `Cc1cccc2c1[S+]([O-])N(Cc1ccccc1)S2` (stereo not drawn), for which the minimal inhibitory concentration (MIC) in the data set on Candida albicans [1] worked out at 0.78 µg/mL (≈ 2.83 µM); against Candida albicans [2] it was 0.78 µg/mL (≈ 2.83 µM); with Candida albicans [3] it was 1.56 µg/mL (≈ 5.66 µM); in the data set with Candida albicans [4], 1.56 µg/mL (≈ 5.66 µM).

`CC(C)(C)CCN1Sc2ccccc2[S+]1[O-]` (stereo not drawn): the MIC in the data set on Candida albicans [1] worked out at 1.56 µg/mL (≈ 6.11 µM); in the data set on Candida albicans [2], 3.12 µg/mL (≈ 12.2 µM); in the data set on Candida albicans [4] it was 1.56 µg/mL (≈ 6.11 µM).

On to `Cc1ccc(C)c2c1SN(Cc1ccccc1)[S+]2[O-]` (stereo not drawn), for which the minimal inhibitory concentration (MIC) was 1.56 µg/mL (≈ 5.39 µM) against Candida albicans [1], 3.12 µg/mL (≈ 10.8 µM) against Candida albicans [2], 25 µg/mL (≈ 86.4 µM) with Candida albicans [3] and 3.12 µg/mL (≈ 10.8 µM) in the data set with Candida albicans [4].

For the compound `CCCCCCCCCCCCCCCCN1Sc2ccccc2[S+]1[O-]` (stereo not drawn), the MIC against Candida albicans [1], in the data set on Candida albicans [2], against Candida albicans [3] and with Candida albicans [4] was above 100 µg/mL each time.

With `CCCCCCCC/C=C/CCCCCCCCN1Sc2ccccc2[S+]1[O-]` (stereo not drawn), the MIC against Candida albicans [1] is 100 µg/mL (≈ 237 µM); with Candida albicans [2], 100 µg/mL (≈ 237 µM); in the data set on Candida albicans [3], above 100 µg/mL; with Candida albicans [4] it was above 100 µg/mL.

For the compound `c1ccc(CN2Sc3ccccc3S2)cc1`, the MIC with Candida albicans [1] was 6.25 µg/mL (≈ 25.5 µM); against Candida albicans [2], 6.25 µg/mL (≈ 25.5 µM); with Candida albicans [3] it was 25 µg/mL (≈ 102 µM); against Candida albicans [4] it was 12.5 µg/mL (≈ 50.9 µM).

As to `[O-][S+]1c2ccccc2SN1Cc1ccccc1` (stereo not drawn), the Excretion in the data set on Rattus norvegicus [5] amounted to 88%. Further, the Plasma concentration with Rattus norvegicus [6] came out at 4.6 ug equiv ml-1.

For the compound `[O-][S+]1c2ccccc2SN1c1ccc2c(c1)OCO2` (stereo not drawn), the MIC was found to be 12.5 µg/mL (≈ 42.9 µM) in the data set on Candida albicans [1], 25 µg/mL (≈ 85.8 µM) with Candida albicans [2], 25 µg/mL (≈ 85.8 µM) against Candida albicans [3] and 25 µg/mL (≈ 85.8 µM) against Candida albicans [4].

With `[O-][S+]1c2c(F)c(F)c(F)c(F)c2SN1Cc1ccccc1` (stereo not drawn), the MIC with Candida albicans [1] came out at 6.25 µg/mL (≈ 18.8 µM); in the data set with Candida albicans [2] it was 6.25 µg/mL (≈ 18.8 µM); against Candida albicans [3], 12.5 µg/mL (≈ 37.5 µM); with Candida albicans [4], 12.5 µg/mL (≈ 37.5 µM).

Take `COCC(Cc1ccccc1)N1Sc2ccccc2[S+]1[O-]` (stereo not drawn): the MIC in the data set with Candida albicans [1], with Candida albicans [2], with Candida albicans [3] and with Candida albicans [4] was 3.12 µg/mL (≈ 9.77 µM) each time.

Consider `CCCN1Sc2ccccc2S1`, for which the MIC stood at 3.12 µg/mL (≈ 15.8 µM) in the data set on Candida albicans [1], 3.12 µg/mL (≈ 15.8 µM) against Candida albicans [2], 25 µg/mL (≈ 127 µM) in the data set with Candida albicans [3] and 12.5 µg/mL (≈ 63.3 µM) in the data set with Candida albicans [4].

For `[O-][S+]1c2c(F)c(F)c(N3CCOCC3)c(F)c2SN1Cc1ccccc1` (stereo not drawn), the MIC in the data set on Candida albicans [1] turned out to be 50 µg/mL (≈ 125 µM); against Candida albicans [2], 25 µg/mL (≈ 62.4 µM); in the data set on Candida albicans [3], 12.5 µg/mL (≈ 31.2 µM); with Candida albicans [4], 50 µg/mL (≈ 125 µM).

Consider `c1ccc2c(c1)SN(C1CC1)S2`, for which the MIC in the data set with Candida albicans [1] is 25 µg/mL (≈ 128 µM); against Candida albicans [2], 25 µg/mL (≈ 128 µM); in the data set with Candida albicans [3], 50 µg/mL (≈ 256 µM); against Candida albicans [4] it was 50 µg/mL (≈ 256 µM).

Turning to `CC(c1ccccc1)N1Sc2ccccc2[S+]1[O-]` (stereo not drawn), the minimal inhibitory concentration (MIC) came out at 1.56 µg/mL (≈ 5.66 µM) with Candida albicans [1], 1.56 µg/mL (≈ 5.66 µM) in the data set on Candida albicans [2], 3.12 µg/mL (≈ 11.3 µM) against Candida albicans [3] and 1.56 µg/mL (≈ 5.66 µM) with Candida albicans [4].

Take `[O-][S+]1c2ccccc2SN1C12CC3CC(CC(C3)C1)C2` (stereo not drawn): the MIC came to 6.25 µg/mL (≈ 20.5 µM) against Candida albicans [1], 12.5 µg/mL (≈ 40.9 µM) in the data set on Candida albicans [2], 50 µg/mL (≈ 164 µM) against Candida albicans [3] and 25 µg/mL (≈ 81.8 µM) against Candida albicans [4].

Take `[O-][S+]1c2ccccc2SN1C(c1ccccc1)c1ccccc1` (stereo not drawn): the MIC against Candida albicans [1] was determined as 25 µg/mL (≈ 74.1 µM); in the data set with Candida albicans [2], 6.25 µg/mL (≈ 18.5 µM); in the data set on Candida albicans [3], 25 µg/mL (≈ 74.1 µM); with Candida albicans [4], 12.5 µg/mL (≈ 37 µM).

Turning to `COc1cc(CN2Sc3ccccc3[S+]2[O-])cc(OC)c1OC` (stereo not drawn), the MIC in the data set on Candida albicans [1] came to 12.5 µg/mL (≈ 35.6 µM); in the data set with Candida albicans [2], 12.5 µg/mL (≈ 35.6 µM); against Candida albicans [3], 3.12 µg/mL (≈ 8.88 µM); in the data set with Candida albicans [4], 12.5 µg/mL (≈ 35.6 µM).

`[O-][S+]1c2ccccc2SN1CC1CCCCC1` (stereo not drawn): the MIC came to 1.56 µg/mL (≈ 5.83 µM) against Candida albicans [1], 1.56 µg/mL (≈ 5.83 µM) in the data set with Candida albicans [2], 3.12 µg/mL (≈ 11.7 µM) against Candida albicans [3] and 1.56 µg/mL (≈ 5.83 µM) with Candida albicans [4].

As for `[O-][S+]1c2ccccc2SN1Cc1ccc2ccccc2c1` (stereo not drawn), the MIC was determined as 3.12 µg/mL (≈ 10 µM) in the data set on Candida albicans [1], 3.12 µg/mL (≈ 10 µM) with Candida albicans [2], 12.5 µg/mL (≈ 40.1 µM) with Candida albicans [3] and 6.25 µg/mL (≈ 20.1 µM) against Candida albicans [4].

For `COc1ccc2c(c1)SN(Cc1ccccc1)[S+]2[O-]` (stereo not drawn), the MIC against Candida albicans [1] is 0.78 µg/mL (≈ 2.68 µM); against Candida albicans [2], 0.78 µg/mL (≈ 2.68 µM); against Candida albicans [3] it was 3.12 µg/mL (≈ 10.7 µM); against Candida albicans [4] it was 0.78 µg/mL (≈ 2.68 µM).

Turning to `Cc1cccc2c1SN(Cc1ccccc1)[S+]2[O-]` (stereo not drawn), the MIC was 12.5 µg/mL (≈ 45.4 µM) with Candida albicans [1], 12.5 µg/mL (≈ 45.4 µM) against Candida albicans [2], 25 µg/mL (≈ 90.8 µM) against Candida albicans [3] and 25 µg/mL (≈ 90.8 µM) with Candida albicans [4].

With `[O-][S+]1c2ccccc2SN1CCc1ccncc1` (stereo not drawn), the MIC in the data set on Candida albicans [1], in the data set on Candida albicans [2], with Candida albicans [3] and in the data set on Candida albicans [4] was 100 µg/mL (≈ 362 µM) each time.

Take `[O-][S+]1c2ccccc2SN1c1ccc(F)c(F)c1` (stereo not drawn): the MIC came out at 25 µg/mL (≈ 88.2 µM) in the data set on Candida albicans [1], 100 µg/mL (≈ 353 µM) against Candida albicans [2], 25 µg/mL (≈ 88.2 µM) with Candida albicans [3] and 25 µg/mL (≈ 88.2 µM) against Candida albicans [4].

Consider `C[C@@H]1[C@H](O)[C@@H](C)/C=C/C=C/C=C/C=C/C=C/C=C/C=C/[C@H](O[C@@H]2O[C@H](C)[C@@H](O)[C@H](N)[C@@H]2O)C[C@@H]2O[C@](O)(C[C@@H](O)C[C@@H](O)[C@H](O)CC[C@@H](O)C[C@@H](O)CC(=O)O[C@H]1C)C[C@H](O)[C@H]2C(=O)O` [AMPHOTERICIN B], for which the MIC against Candida albicans [1] is 1.56 µg/mL (≈ 1.69 µM); against Candida albicans [2] it was 1.56 µg/mL (≈ 1.69 µM); with Candida albicans [3], 25 µg/mL (≈ 27.1 µM); in the data set with Candida albicans [4], 0.78 µg/mL (≈ 0.844 µM).
